In the RNAGym collection of RNA variant scans (doi:10.1126/science.aae0568):
This sample holds only a part of the variants without activity.

B1: tRNA (parent)
chain: GUUCCGUUGGCGUAAUGGUAACGCGUCUCCCUCCUAAGGAGAAGACUGCGGGUUCGAGUCCCGUACGGAACG

Variants of: B1
Assay: yeast fitness relative to wild type (ratio to wild type); higher = fitter; tRNA-Arg(CCU), competitive growth, 37 C, YPD
Summary of the method: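 Amplicons of the tRNA-Arg(CCU) gene were sequenced, 100-nucleotide paired-end, from the start population and from each end population of a pooled yeast competition. The competition, in six parallel replicates, lasted 24 hours in YPD at 37°C. Fitness relative to wild type was calculated from changes in genotype frequencies. Genotypes had to have ≥ 100 starting reads, and estimates < 0.5 were set to 0.5.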

Variant	yeast fitness
GUUCCGUUGGCGUAAUGGUAGCGCGUCUCCCUCCUAAGGGGAAGACUGCGGGUUCGAGUCUCGUACGGAACG	0.654
GUUCCGUUGGCGUAAUGGUACCGCGGCUCCCUCCUAAGGAGACGACUGCGGGUUCGAGUCCCGUACGGAACG	≤ 0.5
GUUCCGUUGGCGUAAUGGUAGCGCGUCUCCCUCCUAAGGAGCAGACUGCGGGUUCGAGUCCCGUAAGGAACG	≤ 0.5
GUUCCGUUGGCGUAAUGGUACCGCGUCACCCUCCUAAGGUGAAGACUGCGGGUUCGAGUCCGGUAGGGAACG	≤ 0.5
GUUCCGUUGGCGUAAUGGUACCGCGUCGCCCUCCUAAGGAGAAGACUGCGGGUUCGAGUCCCGUAUGGAACG	≤ 0.5
GUUCCGUUGGCGUAAUGGUACCGCGUCACCCCCCUAAGGAGAAGACUGCGGGUUCGAGUCCCGUACGAAACG	≤ 0.5
GUUCCGUUGGCGUAAUGGUACCGCGUCUCCCACCUAAGGAGAAGAAUGCGGGUUCGAGUCCCGUACGGAACG	0.744
GUUCCGUUGGCGUAAUGGUACCGCGUCACCCUCCUAAAGAGAAGACUGCGGGUUCGAGCCCCGUACAGAACG	≤ 0.5
GUUCCGUUGGCGUAAUGGUACCGCGCCUCCCUCCUAAGGGGAAGACCGCGGGUUCGAGUCCCGUACGGAACG	≤ 0.5
GUUCCGUUGGCGUAAUGGUAGCGCGUCUCCCUCCUAAGGAGCAGACUGCGGGUUCGAGUCCCGUACGGAUCG	0.761
GUUCCGUUGGCGUAAUGGUAGCGCGUCUCCCUCCUAAGGGGAAGACUGCGGGUUCGAGUCCCGUACGGAUCG	0.609
GUUCCGUUGGCGUAAUGGUACCGCGUCUCCCUCCUAAGGAGAAGACAGCGGGUUCGAGUCCCGUACGGAACG	0.85
GUUCCGUUGGCGUAAUGGUAGCGCGUCUCCCUCCUAAGGAGGAGACUGCGGGUUCGAGUCCCGUAGGGAACG	≤ 0.5
GUUCCGUUGGCGUAAUGGUAGCGCGUCUCCCUCCUAAGGAGCAGACUGCGGGUUCGAGUCUCGUACGGAACG	0.659
GUUCCGUUGGCGUAAUGGUACCGCGUCACCGUCCUAAGGAGAAGACUGCGGGUUCGAGUCCCGUACGGAACG	≤ 0.5
GUUCCGUUGGCGUAAUGGUAGCGCGUCUCCCUCCUGAGGAGAAGACUGCGGGUUCGAGUCCCGUACGGAACG	0.954
GUUCCGUUGGCGUAAUGGUACCGCGUCACCCUCCUAAGGAGAAGACUGCGGGUUCGAGUCCCGUACGGAACG	0.738
GUUCCGUUGGCGUAAUGGUAGCGCGUCUCCCUCCUAAGGGGAAGACUGCGGGUUCGAGUCCCGUACGGAACG	0.986
GUUCCGUUGGCGUAAUGGUAGCGCGUCUCCCUCCUAAGGUGAAGACUGCGGGUUCGAGUCCCGUACGGAACG	0.914

Variant	yeast fitness
GUUCCGUUGGCGUAAUGGUAGCGCGUCUCCCUCCUAAGGCGAAGACUGCGGGUUCGAGUCCCGUACGGAACG	0.88
GUUCCGUUGGCGUAAUGGUAGCGCGUCUCCCUCCUAAGGAGACGACUGCGGGUUCGAGUGCCGUACGGUACG	≤ 0.5
GUUCCGUUGGCGUAAUGGUAGCGCGUCUCCCUCCUUAGGAGAAGACUGAGGGUUCGAGUCCCGUACGGAACG	≤ 0.5
GUUCCGUUGGCGUAAUGGUACCGCGCCUCCCUCGUAAGGAGAAAAAUGCGGGUUGGAACCCCGUACGGUACG	0.625
GUUCCGUUGGCGUAAUGGUACCGCGUCUCCCACCUAAGGAGAAGAAUGCGGGUUCGAGUCCCGACCGGAACG	≤ 0.5
GUUCCGUUGGCGUAAUGGUAGCGCGUCUCCCUCCUAGGCAGAAGACUGCGGGUUCGAGUCCUGUACGGAACG	≤ 0.5
GUUCCGUUGGCGUAAUGGUACCGCGUCUCCCUCCUAAGGAGAAGACUGCGGGUUCGAGACCCGUACGGAACG	0.791
GUUCCGUUGGCGUAAUGGUACCGCGCCUCCCUCCUAAGGAGAAGACUGCGGGUUCGAGUCCCGUACGGAACG	0.785
GUUCCGUUGGCGUAAUGGUAGCGCGUCUCCCUCCUAAGGAGAAGACUGCGGGUUCGAGUCCCGUACGGAACG	1
GUUCCGUUGGCGUAAUGGUACCGCGUCUCCCUCCUAAGGAGAAGACUGCGGGUUCGAGUCCCGGACGGGACG	0.504
GUUCCGUUGGCGUAAUGGUAGCGCGUCUCCCUCCUAAGGAGACGACUGCGGGUUCGAGUCCCGUACGGUCCG	0.762
GUUCCGUUGGCGUAAUGGUACCGCGUCUCCCACUUAAGGAGAAGACUGCGGGUUCGAGUCCCGUACGGAACG	≤ 0.5
GUUCCGUUGGCGUAAUGGUAGCGCGUCUCCCUCCUAAGGAGCAGACUGCGGAUUCGAGUCCCGUACGGAACG	0.637
GUUCCGUUGGCGUAAUGGUACCGCGUCUCCCACAUAAAGAGAAGUCUGCGGGUUCGAGUCCCGUACGGAACG	≤ 0.5
GUUCCGUUGGCGUAAUGGUACCGCGUCUCCCUCCUAAGGAGAAGACUGCGGGGUCGAGUCCUGUACGCAACG	≤ 0.5
GUUCCGUUGGCGUAAUGGUAGCGCGUCUCCCUCCUUAGGAGAAGACUGCGGGUUCGAGUCUCGUACGGAACG	≤ 0.5
GUUCCGUUGGCGUAAUGGUACCGCGUCUCCCGCCUAAGGAGAAGACUGCGGGUUCGAGUCCCGUACGGAACG	0.617
GUUCCGUUGGCGUAAUGGUACCGCGUCUCCCCCCUAAGGGGAAGACUGCGGGUUCGAGUCCCGUACGGAACG	0.557
